The values below come from ChEMBL document CHEMBL1159311, “Antiinflammatory constituents of Celastrus orbiculatus inhibit the NF-kappaB activation and NO production” (J Nat Prod, 2002).

A value given as a limit tells only on which side of the number the result lay.

Assay [1] concerns RAW264.7. Description: Antiinflammatory activity against mouse RAW264.7 cells assessed as inhibition of LPS-induced NO production […] assessed after 24 hrs by Griess reagent assay. Format: functional, cell-based. The method, boiled down:
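RAW264.7 cells were seeded at 1 × 10^5 cells/well and held 3 h. They were then stimulated with LPS (1 µg/mL) for 24 h with or without compound. Supernatant nitrite was measured by Griess reaction: equal volumes of supernatant and reagent (0.1% N-(1-naphthyl)ethylenediamine and 1% sulfanilamide in 5% phosphoric acid, 1:1), absorbance at 570 nm. Values were quantified against a sodium nitrite standard curve. Aminoguanidine served as reference. IC50 reported. Viability was checked by MTT.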

Assay [2] relates to RAW264.7. Kind of assay: Antiinflammatory activity against mouse RAW264.7 cells assessed as inhibition of LPS-induced NF-kappaB activation […] assessed after 24 hrs by SEAP reporter gene assay. Format: functional, cell-based. A digest of the protocol:
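RAW264.7 cells stably carrying a plasmid with eight κB elements driving SEAP were seeded at 5 × 10^4 cells/well and held 3 h at 37 °C. Cells then received test compounds at various concentrations together with LPS (1 µg/mL) for 24 h. Supernatant was heated 65 °C for 5 min, then mixed with 2× SEAP buffer (2 M diethanolamine, 1 mM MgCl2, 20 mM L-homoarginine) for 10 min at 37 °C. p-Nitrophenyl phosphate substrate was added, incubated at 37 °C, and A405 read. Dose-response IC50 reported.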
For orientation: Reporter assays use an easily measured gene product as a stand-in for the process of interest.

Usually IC50 stands for the midpoint of a concentration-inhibition curve. Turning to `CC(=O)O[C@H]1[C@@H](OC(=O)c2ccco2)C[C@@H](C)[C@]23OC(C)(C)[C@H](C[C@H](OC(=O)c4ccco4)[C@]12C)[C@H]3OC(=O)c1ccco1` [ORBICULIN I], the IC50 amounted to 51.2 µM in the assay on RAW264.7 [1] and 61.5 µM with RAW264.7 [2]. Turning to `N=C(N)NN` [PIMAGEDINE], the IC50 in the assay with RAW264.7 [1] was determined as 16.3 µM. In the case of `CC1=C(O)C(=O)C=C2C1=CC=C1[C@@]2(C)CC[C@@]2(C)[C@@H]3C[C@](C)(C(=O)O)CC[C@]3(C)CC[C@]12C` [CELASTROL], the IC50 in the assay on RAW264.7 [1] amounted to 0.23 µM; with RAW264.7 [2], 0.27 µM. Take `CC(=O)O[C@H]1[C@@H](OC(=O)c2ccco2)C[C@@H](C)[C@]23OC(C)(C)[C@H](C[C@H](OC(=O)c4ccccc4)[C@]12C)[C@H]3OC(=O)c1ccco1` [ORBICULIN F]: the IC50 in the assay with RAW264.7 [1] and in the assay on RAW264.7 [2] was > 300 µM each time. On to `CC1(C)CCC[C@@]2(C)C1=C(O)C(=O)c1cc(O)c(O)cc12` [CELAPHANOL A], for which the values for the IC50 in the assay on RAW264.7 [1] and in the assay with RAW264.7 [2] were 32.6 µM and 18.2 µM, respectively.

`CC(=O)O[C@H]1CC[C@@H](C)[C@]23OC(C)(C)[C@H](C[C@H](OC(=O)c4ccco4)[C@]12C)[C@H]3OC(=O)c1ccco1` [ORBICULIN D]: the IC50 came out at 43.6 µM with RAW264.7 [1] and 36.7 µM in the assay with RAW264.7 [2].

Regarding `CC(=O)O[C@H]1C[C@@H](C)[C@]23OC(C)(C)[C@H](C[C@H](OC(=O)c4ccccc4)[C@]2(C)[C@H]1OC(C)=O)[C@H]3OC(=O)c1ccco1` [ORBICULIN E], the IC50 in the assay on RAW264.7 [1] and in the assay with RAW264.7 [2] was > 300 µM throughout. With `CC(=O)O[C@@H]1[C@@H]2[C@@H](OC(=O)c3ccco3)[C@]3(OC2(C)C)[C@H](C)CC[C@H](OC(C)=O)[C@@]3(C)[C@H]1OC(=O)c1ccco1` [ORBICULIN H], the IC50 is 50.4 µM in the assay on RAW264.7 [1] and 33.5 µM in the assay with RAW264.7 [2]. Consider `CC(=O)O[C@H]1C[C@@H](C)[C@]23OC(C)(C)[C@H](C[C@H](OC(=O)c4ccccc4)[C@]2(C)[C@H]1OC(C)=O)[C@H]3OC(=O)c1ccccc1` [ORBICULIN A], for which the IC50 in the assay with RAW264.7 [1] and with RAW264.7 [2] was > 300 µM in each case.
